Experimental findings from ChEMBL document CHEMBL1153061, “Synergism of virtual screening and medicinal chemistry: identification and optimization of allosteric antagonists of metabotropic glutamate receptor 1” (Bioorg Med Chem, 2009) are described below.

Data set [1] deals with T1, Metabotropic glutamate receptor 1 (Rattus norvegicus, UniProt P23385). Briefly: Allosteric antagonist activity at mGluR1 in Sprague-Dawley rat cerebellar granule cells assessed as accumulation of [3H]inositol phosphate by liquid scintillation counting. The class given is functional. The method, boiled down: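 Cerebellar granule cells from P8 Sprague Dawley rats grown in BEM with 10% foetal calf serum and 2 mM glutamine. At 6 DIV switched to inositol-free DMEM with [3H]-myo-inositol (0.5 µCi/100 µl/well) for 48 h. Cells preincubated 15 min at 37 °C in Locke's buffer (20 mM LiCl, pH 7.4), then 45 min with agonists/test ligands. Lysed with 0.1 M HCl 10 min on ice. Inositol phosphates isolated on formate columns, eluted with 1 M ammonium formate/0.1 M formic acid, counted by liquid scintillation.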
T1 sequence (P23385 whole entry): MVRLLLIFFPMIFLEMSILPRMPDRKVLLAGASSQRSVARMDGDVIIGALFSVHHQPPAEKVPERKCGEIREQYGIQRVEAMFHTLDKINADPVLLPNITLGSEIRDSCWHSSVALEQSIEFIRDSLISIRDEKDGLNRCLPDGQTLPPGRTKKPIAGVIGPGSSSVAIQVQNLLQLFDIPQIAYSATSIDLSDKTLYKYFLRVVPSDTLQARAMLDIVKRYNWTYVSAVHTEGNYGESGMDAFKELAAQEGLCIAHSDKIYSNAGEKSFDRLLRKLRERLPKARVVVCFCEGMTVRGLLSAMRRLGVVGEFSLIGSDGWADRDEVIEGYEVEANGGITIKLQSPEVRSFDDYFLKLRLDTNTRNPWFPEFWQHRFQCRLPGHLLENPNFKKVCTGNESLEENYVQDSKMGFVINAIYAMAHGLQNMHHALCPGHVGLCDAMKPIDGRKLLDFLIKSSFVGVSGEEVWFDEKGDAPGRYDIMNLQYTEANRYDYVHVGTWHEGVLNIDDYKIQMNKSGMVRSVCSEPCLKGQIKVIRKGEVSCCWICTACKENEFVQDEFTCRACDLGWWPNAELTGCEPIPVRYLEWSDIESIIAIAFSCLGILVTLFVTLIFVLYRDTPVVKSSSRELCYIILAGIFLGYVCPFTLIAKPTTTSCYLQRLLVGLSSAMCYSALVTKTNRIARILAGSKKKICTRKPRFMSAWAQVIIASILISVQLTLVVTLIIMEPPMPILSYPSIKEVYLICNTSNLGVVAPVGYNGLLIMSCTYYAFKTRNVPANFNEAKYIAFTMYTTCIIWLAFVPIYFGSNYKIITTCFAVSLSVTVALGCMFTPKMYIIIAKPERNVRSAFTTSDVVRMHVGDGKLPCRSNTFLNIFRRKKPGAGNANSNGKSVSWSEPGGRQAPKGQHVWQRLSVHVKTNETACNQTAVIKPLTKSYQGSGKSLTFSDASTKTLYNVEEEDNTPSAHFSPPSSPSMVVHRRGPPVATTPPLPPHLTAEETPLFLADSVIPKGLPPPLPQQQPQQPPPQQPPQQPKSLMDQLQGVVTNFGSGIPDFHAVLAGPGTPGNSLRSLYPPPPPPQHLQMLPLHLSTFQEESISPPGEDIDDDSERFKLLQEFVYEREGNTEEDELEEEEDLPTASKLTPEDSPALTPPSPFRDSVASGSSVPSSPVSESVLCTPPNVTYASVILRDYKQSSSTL

Data set [2] concerns the target T1, Metabotropic glutamate receptor 1. Description: Displacement of [3H]E-3-(2-chloro-8-methylquinolin-3-yl)-1-(thiophen-2-yl)prop-2-en-1-one from mGluR1 in rat cerebellar membrane after 14 to 16 hrs by scintillation counting. The class given is cell membranes, Cerebellum. Background: Loss of bound radioactivity is the signal in a displacement assay; it reports binding, not function.

Data set [3] addresses Metabotropic glutamate receptor 5 (Rattus norvegicus, UniProt P31424). Briefly: Displacement of [3H]MPEP from mGluR5 in rat cortical membrane after 60 mins by liquid scintillation counting. The data set is classed as cell membranes. The method, boiled down: (§1)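 Rat cortical membranes, 125–250 µg protein, incubated with 5 nM [3H]-MPEP (50.2 Ci/mmol) and varying concentrations of test agent. Filters rinsed, and bound radioactivity counted by liquid scintillation.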

Data set [4] can be described thus: Solubility in water. The data set is classed as physicochemical. To be noted: buffer.
Data set [5] is filed under the species Rattus norvegicus. Briefly: Selectivity ratio of Ki for mGluR5 in rat cortical membrane to Ki for mGluR1 in rat cerebellar membrane. The class given is cell membranes.
The target of data set [6] is Metabotropic glutamate receptor 1 (Homo sapiens, UniProt Q13255). Briefly: Binding affinity to human GluR1 by FLIPR assay.
Metabotropic glutamate receptor 1 (Homo sapiens, UniProt Q13255), sequence (Q13255 whole entry): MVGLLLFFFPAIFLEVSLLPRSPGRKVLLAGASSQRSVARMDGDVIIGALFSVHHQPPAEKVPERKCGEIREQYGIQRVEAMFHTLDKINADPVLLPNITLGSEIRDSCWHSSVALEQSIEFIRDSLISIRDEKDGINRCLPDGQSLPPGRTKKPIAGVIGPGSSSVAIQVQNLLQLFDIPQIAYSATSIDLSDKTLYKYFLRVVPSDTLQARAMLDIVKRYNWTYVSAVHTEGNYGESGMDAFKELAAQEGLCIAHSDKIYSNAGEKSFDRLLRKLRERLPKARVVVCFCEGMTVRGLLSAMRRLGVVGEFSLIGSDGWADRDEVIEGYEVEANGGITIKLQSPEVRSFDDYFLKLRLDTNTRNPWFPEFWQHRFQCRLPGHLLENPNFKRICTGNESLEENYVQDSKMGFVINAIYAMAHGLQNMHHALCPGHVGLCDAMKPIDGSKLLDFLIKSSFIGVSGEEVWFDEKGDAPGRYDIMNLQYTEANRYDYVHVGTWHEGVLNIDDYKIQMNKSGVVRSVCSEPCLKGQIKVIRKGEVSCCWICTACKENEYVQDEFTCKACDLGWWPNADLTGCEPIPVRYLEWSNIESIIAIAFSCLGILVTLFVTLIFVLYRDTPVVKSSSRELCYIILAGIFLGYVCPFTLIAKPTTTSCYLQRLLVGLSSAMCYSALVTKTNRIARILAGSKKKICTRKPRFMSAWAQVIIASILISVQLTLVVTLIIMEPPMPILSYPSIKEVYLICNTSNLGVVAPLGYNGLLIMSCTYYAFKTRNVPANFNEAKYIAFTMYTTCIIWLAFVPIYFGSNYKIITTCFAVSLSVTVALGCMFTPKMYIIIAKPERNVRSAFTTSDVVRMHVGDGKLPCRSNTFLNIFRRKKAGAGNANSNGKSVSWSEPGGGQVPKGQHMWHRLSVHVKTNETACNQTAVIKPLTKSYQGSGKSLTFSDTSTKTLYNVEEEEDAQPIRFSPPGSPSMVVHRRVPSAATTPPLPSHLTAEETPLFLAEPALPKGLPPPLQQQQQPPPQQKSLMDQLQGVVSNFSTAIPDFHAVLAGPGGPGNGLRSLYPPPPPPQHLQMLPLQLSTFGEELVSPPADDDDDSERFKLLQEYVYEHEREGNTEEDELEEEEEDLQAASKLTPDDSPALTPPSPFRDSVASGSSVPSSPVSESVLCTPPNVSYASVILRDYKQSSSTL
Data set [7] addresses Metabotropic glutamate receptor 5 (Rattus norvegicus) (UniProt P31424). Briefly: Binding affinity to GluR5 in rat cortical membrane up to 10 uM. The data set is classed as cell membranes. The method, boiled down: as §1

The source made the active and inactive calls. The calls are words filed in the database; no cut-off is given here.

Metabotropic glutamate receptor 5, sequence (P31424 whole entry): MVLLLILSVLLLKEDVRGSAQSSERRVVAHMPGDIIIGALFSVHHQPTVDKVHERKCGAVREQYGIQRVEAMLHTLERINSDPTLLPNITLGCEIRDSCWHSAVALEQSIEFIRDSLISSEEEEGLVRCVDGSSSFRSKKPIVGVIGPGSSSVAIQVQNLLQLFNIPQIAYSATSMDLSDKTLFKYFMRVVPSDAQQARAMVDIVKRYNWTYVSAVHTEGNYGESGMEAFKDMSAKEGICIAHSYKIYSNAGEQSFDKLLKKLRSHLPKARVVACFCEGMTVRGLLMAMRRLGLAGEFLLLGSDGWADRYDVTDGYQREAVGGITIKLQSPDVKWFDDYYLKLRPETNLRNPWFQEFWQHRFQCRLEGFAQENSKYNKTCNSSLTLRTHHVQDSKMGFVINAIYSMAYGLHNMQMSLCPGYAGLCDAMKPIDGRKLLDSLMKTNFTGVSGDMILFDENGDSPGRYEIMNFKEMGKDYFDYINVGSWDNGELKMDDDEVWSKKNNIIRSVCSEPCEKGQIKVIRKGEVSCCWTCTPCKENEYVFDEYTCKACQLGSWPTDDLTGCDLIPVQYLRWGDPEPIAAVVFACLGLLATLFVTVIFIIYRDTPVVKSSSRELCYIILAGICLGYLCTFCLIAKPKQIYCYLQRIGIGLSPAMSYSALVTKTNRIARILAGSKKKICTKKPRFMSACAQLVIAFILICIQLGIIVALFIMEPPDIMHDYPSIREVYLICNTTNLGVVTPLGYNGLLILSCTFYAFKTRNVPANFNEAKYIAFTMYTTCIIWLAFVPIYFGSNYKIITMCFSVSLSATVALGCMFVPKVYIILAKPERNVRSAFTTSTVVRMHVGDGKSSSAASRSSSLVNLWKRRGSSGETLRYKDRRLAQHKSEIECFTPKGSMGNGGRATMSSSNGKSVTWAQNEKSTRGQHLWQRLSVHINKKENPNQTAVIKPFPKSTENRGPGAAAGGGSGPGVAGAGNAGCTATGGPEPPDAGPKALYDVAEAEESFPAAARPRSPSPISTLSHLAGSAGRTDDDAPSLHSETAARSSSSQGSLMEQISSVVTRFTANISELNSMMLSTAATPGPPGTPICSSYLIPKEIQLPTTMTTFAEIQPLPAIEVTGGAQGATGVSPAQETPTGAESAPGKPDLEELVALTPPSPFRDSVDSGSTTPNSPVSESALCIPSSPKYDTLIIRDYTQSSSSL
Metabotropic glutamate receptor 5 (Rattus norvegicus), sequence (P31424 21-1203 limits assumed): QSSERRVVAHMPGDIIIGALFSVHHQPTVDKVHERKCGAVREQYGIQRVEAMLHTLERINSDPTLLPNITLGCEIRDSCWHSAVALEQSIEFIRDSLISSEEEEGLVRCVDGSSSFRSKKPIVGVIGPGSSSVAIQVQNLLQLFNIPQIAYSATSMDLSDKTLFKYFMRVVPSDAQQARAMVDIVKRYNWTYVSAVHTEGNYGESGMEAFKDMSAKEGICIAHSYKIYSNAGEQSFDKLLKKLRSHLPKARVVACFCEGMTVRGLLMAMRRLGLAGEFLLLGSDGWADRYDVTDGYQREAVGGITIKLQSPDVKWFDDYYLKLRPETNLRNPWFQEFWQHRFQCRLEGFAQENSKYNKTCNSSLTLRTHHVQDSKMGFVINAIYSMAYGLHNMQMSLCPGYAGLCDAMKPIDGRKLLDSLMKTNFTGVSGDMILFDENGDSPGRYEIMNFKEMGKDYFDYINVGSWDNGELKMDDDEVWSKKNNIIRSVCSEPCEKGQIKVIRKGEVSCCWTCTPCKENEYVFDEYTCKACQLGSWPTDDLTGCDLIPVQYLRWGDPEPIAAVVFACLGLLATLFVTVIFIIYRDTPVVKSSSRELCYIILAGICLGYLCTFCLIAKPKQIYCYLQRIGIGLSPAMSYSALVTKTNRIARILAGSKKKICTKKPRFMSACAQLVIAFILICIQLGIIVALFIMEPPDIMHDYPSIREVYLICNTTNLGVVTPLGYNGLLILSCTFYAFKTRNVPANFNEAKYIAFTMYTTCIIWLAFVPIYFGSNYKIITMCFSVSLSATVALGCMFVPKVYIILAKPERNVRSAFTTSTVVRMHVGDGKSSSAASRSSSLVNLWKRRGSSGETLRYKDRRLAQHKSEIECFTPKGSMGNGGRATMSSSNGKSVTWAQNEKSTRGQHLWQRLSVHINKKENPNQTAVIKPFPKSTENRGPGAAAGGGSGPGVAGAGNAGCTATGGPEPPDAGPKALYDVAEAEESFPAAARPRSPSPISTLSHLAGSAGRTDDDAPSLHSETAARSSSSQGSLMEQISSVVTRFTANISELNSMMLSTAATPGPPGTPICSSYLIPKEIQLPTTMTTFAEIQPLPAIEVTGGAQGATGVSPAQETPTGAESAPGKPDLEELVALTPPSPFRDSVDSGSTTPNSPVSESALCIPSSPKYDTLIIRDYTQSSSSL

Turning to `CCCCC1CCC(C(=O)Oc2ccc(C(C)=O)cc2)CC1` (configuration not stated), in data set [1], the IC50 was > 40 µM. In addition, in data set [2], the inhibition constant Ki was > 40 µM.
Turning to `O=C(c1ccccc1)c1ccc(/N=C/c2ccc(Br)cc2)cc1`, the half-maximal inhibitory concentration (IC50) in data set [1] was > 40 µM. Also, in data set [2], the inhibition constant Ki was > 40 µM.
As for `O=C(/C=C/c1cnc2ccccc2c1)C1CC1`, the inhibition constant (Ki) in data set [2] and in data set [3] was > 100 µM in each case.
As to `CCCCOc1ccc(-c2nnc(-c3ccc(-c4ccccc4)cc3)s2)cc1`, the IC50 in data set [1] came out at 28.4 µM. The inhibitory constant (Ki) in data set [2] was > 40 µM.
As for `Cc1ccc2cc(/C=C/C(=O)c3c(C)coc3C)c(Cl)nc2c1`, the IC50 in data set [1] is > 40 µM. Also, the Ki in data set [2] is > 40 µM; in data set [3] it was > 100 µM.
With `O=c1cc(-c2ccccc2)c2ccc(OCc3ccc(F)cc3)cc2o1`, the IC50 in data set [1] worked out at 23.9 µM. Besides, the inhibition constant Ki in data set [2] was > 40 µM.
Consider `O=C(C1CC1c1ccc(N2CCOCC2)nc1)C12CC3CC(CC(C3)C1)C2` (configuration not stated), for which the solubility entry in data set [4] is on record as “Soluble”. In addition, the Ratio Ki in data set [5] turned out to be 1160. Moreover, the values for the Ki in data set [2], in data set [6] and in data set [3] were 0.024 µM, 0.11 µM and 27.8 µM, respectively.
For the molecule `CCCCCCc1cc2c3c(c(=O)oc2cc1OC)CCC3`, the concentration for half-maximal inhibition (IC50) in data set [1] came out at 23.9 µM. Moreover, the Ki in data set [2] was > 40 µM.
As for `Cc1ccc2cc(/C=C/C(=O)c3cccs3)c(Cl)nc2c1`, the half-maximal inhibitory concentration (IC50) in data set [1] is 2.97 µM. In addition, the Ki in data set [2] was 17.2 µM; in data set [3], > 100 µM.
In the same order, the values of `Cc1ccc2nc(Cl)c(/C=C/C(=O)c3cccs3)cc2c1` are 0.74 µM, 9.93 µM and > 100 µM.
On to `COc1ccc(C(=O)/C=C/c2ccc(OC3CSC3)cc2)cc1`, for which the IC50 in data set [1] is > 40 µM. The Ki in data set [2] was > 40 µM.
Turning to `O=C(/C=C/c1cnc2ccccc2c1)C12CC3CC(CC(C3)C1)C2`, the Ratio Ki in data set [5] was 29.9. Also, the results for the inhibitory constant (Ki) in data set [2] and in data set [3] were 0.021 µM and 0.807 µM, respectively.
`O=C(C1CC1c1cnc2ccccc2c1)C12CC3CC(CC(C3)C1)C2` (configuration not stated): the result in data set [7] was inactive. Also, in data set [5], the Ratio Ki is > 730. Also, the Ki was 0.137 µM in data set [2] and > 100 µM in data set [3].
Consider `COc1ccc(C2CC2C(=O)C23CC4CC(CC(C4)C2)C3)cn1` (configuration not stated), for which, in data set [5], the Ratio Ki was 60.5. Also, the Ki in data set [2] was determined as 0.304 µM; in data set [3], 18.4 µM.
Consider `O=c1cc(-c2ccccc2)c2ccc(OCc3cccc(Oc4ccccc4)c3)cc2o1`, for which the concentration for half-maximal inhibition (IC50) in data set [1] was > 40 µM. Moreover, the Ki in data set [2] was > 40 µM.
As for `COc1ccc(C(=O)/C=C/c2cc3ccc(C)cc3nc2Cl)cc1`, the IC50 in data set [1] is 39.3 µM. Also, the inhibitory constant (Ki) in data set [2] was > 40 µM; in data set [3] it was > 100 µM.
Regarding `COc1ccc(C(=O)/C=C/c2cc3cc(C)ccc3nc2Cl)cc1`, in data set [1], the concentration for half-maximal inhibition (IC50) amounted to 20.5 µM. Further, the Ki was > 40 µM in data set [2] and > 100 µM in data set [3].
`O=C(/C=C/c1ccc2c(c1)OCCO2)C12CC3CC(CC(C3)C1)C2`: the Ratio Ki in data set [5] came out at 9.72. The inhibition constant Ki in data set [2] stood at 0.641 µM; in data set [3] it was 6.23 µM.
On to `CCCCCc1ccc(-c2ccc(OC(=O)C3CCC(CC)CC3)cc2)nc1` (configuration not stated), for which, in data set [1], the IC50 amounted to 22.5 µM. Also, in data set [2], the Ki is > 40 µM.
Turning to `O=c1cc(-c2ccccc2)c2cc(Cl)c(OCc3ccc(F)cc3)cc2o1`, the 50% inhibitory concentration (IC50) in data set [1] was > 40 µM. In data set [2], the inhibition constant (Ki) is > 40 µM.
Turning to `CC(Oc1ccc2c(c1)oc(=O)c1ccccc12)c1ccccc1` (configuration not stated), the concentration for half-maximal inhibition (IC50) in data set [1] was > 40 µM. In addition, in data set [2], the Ki is > 40 µM.
As for `CCCCCCOc1ccc(C(=O)Oc2ccc(C3CCCCC3)cc2)cc1`, the IC50 in data set [1] is > 40 µM. In addition, in data set [2], the inhibition constant (Ki) is > 40 µM.
Turning to `CC(CC(=O)c1ccc2c(c1)OCCO2)c1ccccc1` (configuration not stated), the half-maximal inhibitory concentration (IC50) in data set [1] turned out to be 10.6 µM. The Ki in data set [2] stood at 36.2 µM.
With `COc1ccc(/C=C/C(=O)C23CC4CC(CC(C4)C2)C3)cc1C`, the Ratio Ki in data set [5] came to 17.5. Also, the Ki in data set [2] amounted to 0.294 µM; in data set [3], 5.15 µM.
In the case of `CC(C)(C)C(=O)/C=C/c1cnc2ccccc2c1`, in data set [5], the Ratio Ki amounted to 5.9. Besides, the Ki in data set [2] came to 5.23 µM; in data set [3] it was 30.6 µM.
For the molecule `COc1ccc(-c2cc(C)nc(-c3ccc(OC)c(Br)c3)c2)cc1Br`, in data set [1], the IC50 is > 40 µM. The inhibitory constant (Ki) in data set [2] is > 40 µM.
In the case of `Cc1ccc2nc(Cl)c(/C=C/C(=O)c3ccccc3)cc2c1`, the IC50 in data set [1] worked out at 1.7 µM. The Ki is 9.18 µM in data set [2] and > 100 µM in data set [3].
In the case of `CC(=O)c1ccc(OC(=O)c2ccc(-c3ccccc3)cc2)cc1`, the 50% inhibitory concentration (IC50) in data set [1] was > 40 µM. Besides, the Ki in data set [2] was > 40 µM.
For the molecule `O=C(C1CC1c1cccnc1)C12CC3CC(CC(C3)C1)C2` (configuration not stated), in data set [5], the Ratio Ki was 3.26. The values for the Ki in data set [2] and in data set [3] were 7.04 µM and 22.9 µM, respectively.
As to `O=C(c1ccc(Cl)cc1)c1ccc2c(c1)CCCCO2`, the half-inhibitory concentration (IC50) in data set [1] is > 40 µM. Besides, in data set [2], the Ki was > 40 µM.
As to `COc1cc2c(cc1OC)C(Cc1ccccc1)=NC(C)(C)C2`, in data set [1], the half-maximal inhibitory concentration (IC50) is > 40 µM. In data set [2], the Ki was > 40 µM.
For `Cc1cccc2cc(/C=C/C(=O)c3ccccc3)c(Cl)nc12`, the IC50 in data set [1] came out at 8.5 µM. Moreover, the inhibitory constant (Ki) is > 40 µM in data set [2] and > 100 µM in data set [3].
In the case of `CCOc1ccc(C(=O)/C=C/c2ccc(OCc3ccc(Cl)cc3Cl)cc2)cc1`, the 50% inhibitory concentration (IC50) in data set [1] was > 40 µM. Also, the Ki in data set [2] was > 40 µM.
Turning to `Cc1ccc(C(=O)c2ccc(Oc3ccccc3)cc2)cc1C`, the concentration for half-maximal inhibition (IC50) in data set [1] amounted to 15.3 µM. In data set [2], the inhibition constant Ki is > 40 µM.
On the same counts, the results for `O=C(/C=C/c1ccc(Cl)cc1)c1ccc(Oc2ccccc2)cc1` are 30 µM and > 40 µM.
In the same order, the values of `CCn1c2ccccc2c2cc(/C=N/c3ccc(C)c(F)c3)ccc21` are > 40 µM and > 40 µM.
On the same counts, the results for `COc1ccc(C(=O)c2ccc(C(=O)c3ccc(C)c(OC)c3)cc2)cc1C` are > 40 µM and > 40 µM.

Usually IC50 stands for the midpoint of a concentration-inhibition curve. For orientation: Ki means the dissociation constant of the complex between target and ligand, obtained from inhibition or displacement.
